In ChEMBL document CHEMBL1128301, “Cephalosporin derivatives of doxorubicin as prodrugs for activation by monoclonal antibody-beta-lactamase conjugates” (J Med Chem, 1995):

How the values were obtained:
[1] = target: T1, Metallo-beta-lactamase type 2 (Bacillus cereus) (UniProt P14488); experiment: The kinetic constant(kcat) value as spectrophotometrically by using Bacillus cereus beta-lactamase (BCbL) enzyme as catalyst
T1 sequence (whole entry): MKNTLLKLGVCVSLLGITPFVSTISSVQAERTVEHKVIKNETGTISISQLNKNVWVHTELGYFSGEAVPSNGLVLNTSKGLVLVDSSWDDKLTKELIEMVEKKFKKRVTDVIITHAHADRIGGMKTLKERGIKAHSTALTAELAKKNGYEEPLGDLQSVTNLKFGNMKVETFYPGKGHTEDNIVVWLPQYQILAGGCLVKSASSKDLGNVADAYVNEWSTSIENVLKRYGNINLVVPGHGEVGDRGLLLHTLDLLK
Procedure, shortened: (§1)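 Spectrophotometric hydrolysis at 23 °C in PBS with 12.5 μg/mL BSA. EClbL was used at 0.1 μg/mL; BCbL and ECbL at 1.0 μg/mL. […] Initial velocities were linear over 1 min.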

[2] = target: Beta-lactamase TEM (Escherichia coli) (UniProt P62593); experiment: The kinetic constant(kcat) value as spectrophotometrically by using Escherichia coli TEM-1 beta-lactamase (ECbL) enzyme as catalyst; procedure, shortened: as §1
Chain of Beta-lactamase TEM (Escherichia coli) (P62593 whole entry): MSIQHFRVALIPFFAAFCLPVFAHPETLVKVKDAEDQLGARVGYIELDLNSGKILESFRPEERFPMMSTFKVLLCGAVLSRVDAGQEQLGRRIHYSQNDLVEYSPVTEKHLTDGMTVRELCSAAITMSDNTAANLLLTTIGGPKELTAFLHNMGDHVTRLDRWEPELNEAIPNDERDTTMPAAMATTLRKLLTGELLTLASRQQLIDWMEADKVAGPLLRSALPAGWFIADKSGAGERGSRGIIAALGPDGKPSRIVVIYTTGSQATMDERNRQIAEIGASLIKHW

[3] = target: Beta-lactamase (Enterobacter cloacae) (UniProt P05364); experiment: The kinetic constant(kcat) value as spectrophotometrically by using Enterobacter cloacae P99 beta-lactamase (ECIbL) enzyme as catalyst; procedure, shortened: as §1
Chain of Beta-lactamase (Enterobacter cloacae) (P05364 21-381 limits assumed): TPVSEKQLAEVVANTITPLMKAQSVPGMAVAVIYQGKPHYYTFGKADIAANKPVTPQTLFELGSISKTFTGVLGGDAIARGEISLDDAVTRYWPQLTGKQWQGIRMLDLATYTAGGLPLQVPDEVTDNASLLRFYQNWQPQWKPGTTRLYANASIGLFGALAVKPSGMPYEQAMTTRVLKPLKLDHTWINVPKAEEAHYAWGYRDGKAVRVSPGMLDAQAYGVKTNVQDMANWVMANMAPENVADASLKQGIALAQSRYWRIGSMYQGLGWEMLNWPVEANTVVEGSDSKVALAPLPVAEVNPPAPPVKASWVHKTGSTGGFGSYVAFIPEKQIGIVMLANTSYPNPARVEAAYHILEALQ

A k cat [1] of 6.6 s⁻¹, a k cat [2] of 2.8 s⁻¹ and a k cat [3] of 210 s⁻¹ were found for `COc1cccc2c1C(=O)c1c(O)c3c(c(O)c1C2=O)C[C@@](O)(C(=O)CO)C[C@@H]3OC1CC(NC(=O)OCC2=C(C(=O)O)N3C(=O)[C@@H](NC(=O)CCCC(=O)O)[C@H]3SC2)C(O)C(C)O1` (stereo partly drawn) in this work.
